ChEMBL document CHEMBL2021817, “Synthesis and anti-norovirus activity of pyranobenzopyrone compounds” (Bioorg Med Chem Lett, 2012)

Legend:
[1] = Cytotoxicity against human HG23 cells after 48 hrs; format: cell-based; conditions: read-out: TD50
Method in brief: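 HG23 cells (Norwalk virus replicon-harboring) were exposed to a concentration series from 0 (mock, DMSO) to 200 µM. Viability was read with a commercial cell cytotoxicity assay kit after 48 h of treatment, and the median toxic dose (TD50) was calculated from it.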

[2] = Therapeutic index, ratio of TD50 for human HG23 cells to ED50 for Norovirus; format: cell-based; conditions: read-out: Ratio TD50/ED50
Method in brief: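 TI was taken as TD50 over ED50, both measured in HG23 replicon cells. For ED50, one-day-old cells at 80-90% confluence were treated with 0 (mock, DMSO) to 10 µM, and replicon genome levels were quantified by real-time qRT-PCR at 48 h. For TD50, cells were treated with 0 to 200 µM and read with a cytotoxicity kit at 48 h.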

Norovirus = experiment: Antiviral activity against Norovirus infected in human HG23 cells assessed as inhibition of viral replication after 24 hrs by RT-PCR analysis; format: functional; conditions: HG23, 24 h, read-out: ED50 (the source's name)
Method in brief: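 Norwalk virus replicon-bearing HG23 cells were used one day after seeding, at 80-90% confluence. They were exposed to a range of compound concentrations from 0 (DMSO mock) to 10 µM. NV genome levels were quantified by real-time qRT-PCR. ED50 was taken as the concentration that lowered NV genome levels by 50%.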

Row | Compound | CC50 at 48 h [1] [µM] | selectivity ratio [2] | EC50 (Norovirus) [µM]
1 | Cc1cc2c(c(=O)o1)C=C1CC[C@H](C(C)CNC(=O)c3ccnc4ccccc34)C[C@@H]1O2 (stereo not given in full) | 104 | 18.8 | 5.5
2 | Cc1cc2c(c(=O)o1)C=C1CC[C@H](C(C)CNCc3cccnc3)C[C@@H]1O2 (mixture of isomers) | > 200 | > 50 | 4.1
3 | Cc1cc2c(c(=O)o1)C=C1CC[C@H](C(C)CNCc3ccc4ccccc4n3)C[C@@H]1O2 (mixture of isomers) | > 200 | > 58.8 | 3.4
4 | Cc1cc2c(c(=O)o1)C=C1CC[C@H](C(C)CNCc3ccnc4ccccc34)C[C@@H]1O2 (mixture of isomers) | 96.4 | 40.2 | 2.4
5 | Cc1cc2c(c(=O)o1)C=C1CC[C@H](C(C)CN)C[C@@H]1O2 (mixture of isomers) | > 200 |  | > 10
6 | Cc1cc2c(c(=O)o1)C=C1CC[C@H](C(C)CNCc3ccnc4c3ccc3ccccc34)C[C@@H]1O2 (mixture of isomers) | > 200 | > 40 | 5.3
7 | Cc1ccc2nc(CNCC(C)[C@H]3CCC4=Cc5c(cc(C)oc5=O)O[C@H]4C3)ccc2c1 (mixture of isomers) | 83.7 | 10.3 | 8.1
8 | CC(=O)OCc1cc(CNCC(C)[C@H]2CCC3=Cc4c(cc(C)oc4=O)O[C@H]3C2)c2ccccc2n1 (mixture of isomers) |  |  | 9.7
9 | Cc1ccc2nccc(CNCC(C)[C@H]3CCC4=Cc5c(cc(C)oc5=O)O[C@H]4C3)c2c1 (mixture of isomers) | 61.2 | 18 | 3.4
10 | Cc1cc2c(c(=O)o1)C=C1CC[C@H](C(C)CNCc3cc(C4OCOCO4)nc4ccccc34)C[C@@H]1O2 (mixture of isomers) |  |  | 8.4
11 | Cc1cc2c(c(=O)o1)C=C1CC[C@H](C(C)CNCc3ccc4ncccc4c3)C[C@@H]1O2 (stereo not given in full) |  |  | 8.1
12 | Cc1cc2c(c(=O)o1)C=C1CC[C@H](C(C)CNCc3cc(CO)nc4ccccc34)C[C@@H]1O2 (mixture of isomers) |  |  | 9.5
13 | Cc1cc2c(c(=O)o1)C=C1CC[C@H](C(C)CNCc3ccncc3)C[C@@H]1O2 (mixture of isomers) |  |  | 9.6
14 | Cc1cc(CNCC(C)[C@H]2CCC3=Cc4c(cc(C)oc4=O)O[C@H]3C2)c2ccccc2n1 (mixture of isomers) |  |  | 8.2
15 | Cc1cc2c(c(=O)o1)C=C1CC[C@H](C(C)CNCc3cc(C)c4ccccc4n3)C[C@@H]1O2 (mixture of isomers) | > 200 | > 40 | 5.3
16 | Cc1cc2c(c(=O)o1)C=C1CC[C@H](C(C)CNCc3cccc4cccnc34)C[C@@H]1O2 (mixture of isomers) | > 160 | > 16 | > 10
